{"source": "paper PMC11969444", "about": "(RSC Advances, 2025)", "key": {"β-glucosidase": {"molecular_target": "β-glucosidase", "experiment": "In vitro β-glucosidase inhibitory assay", "assay_type": "biochemical", "settings": "read-out: β-Glucosidase IC50 ± SEM; mean ± standard error of the mean", "method_in_brief": "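β-Glucosidase solution (0.5 U mL−1) was preincubated with test compound at varying concentrations in 0.1 M phosphate buffer, pH 6.9, at 37 °C for 15 min. The reaction was started with 5 mM p-nitrophenyl-β-D-glucopyranoside solution in the same buffer and run at 37 °C for 15 min. It was stopped with 0.2 M sodium carbonate and read at 405 nm. Controls were a sample-free reaction and an enzyme-free blank.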"}, "[1]": {"tested_on": "PGLT-induced diabetic rats", "experiment": "Blood glucose level in PGLT-induced diabetes", "assay_type": "in vivo", "method_in_brief": "(§1)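 Rats were given PGLT to induce diabetes and treated with test compounds for 28 days. Blood glucose and body weight were recorded on days 1, 7, 14, 21 and 28. Serum was assayed for TG, total CH, LDL, HDL, SGOT, SGPT and ALP. Groups were normal control, diabetic control and treated, n = 8 per group, shown as mean ± SEM. Treated groups were compared with diabetic control by one-way ANOVA with Dunnett's post hoc test.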"}, "[2]": {"tested_on": "PGLT-induced diabetic rats", "experiment": "Serum hepatic marker enzymes", "assay_type": "in vivo", "settings": "10 mg kg^−1, serum", "method_in_brief": "as §1"}, "[3]": {"tested_on": "PGLT-induced diabetic rats", "experiment": "Antihyperlipidemic effects", "assay_type": "in vivo", "settings": "10 mg kg^−1, 28 days", "method_in_brief": "as §1"}, "Effect on body weights": {"experiment": "Effect on body weights", "assay_type": "in vivo, rats", "method_in_brief": "as §1"}}}
{"compound": "O=[N+]([O-])c1ccc(O[C@@H]2O[C@H](CO)[C@@H](O)[C@H](O)[C@H]2O)cc1", "note": "[PGLT, p-nitrophenyl-β-D-glucopyranoside]", "values": [{"measurement": "Blood glucose level", "setting": "[1]; 10 mg kg^−1, 1st day", "value": "402.22 ± 4.97", "unit": "mg per dL"}, {"measurement": "Blood glucose level", "setting": "[1]; 10 mg kg^−1, 7th day", "value": "229.56 ± 4.80", "unit": "mg per dL"}, {"measurement": "Blood glucose level", "setting": "[1]; 10 mg kg^−1, 14th day", "value": "154.06 ± 4.59", "unit": "mg per dL"}, {"measurement": "Blood glucose level", "setting": "[1]; 10 mg kg^−1, 21st day", "value": "119.70 ± 4.87", "unit": "mg per dL"}, {"measurement": "Blood glucose level", "setting": "[1]; 10 mg kg^−1, 28th day, listed as p-Nitrophenyl-β-D-glucopyranoside (PGLT)", "value": "102.27 ± 4.31", "unit": "mg per dL"}, {"measurement": "Blood glucose level", "setting": "[1]; 10 mg kg^−1, 28th day, listed as p-nitrophenyl-β-D-glucopyranoside (PGLT)", "value": "102.27 ± 4.31", "unit": "mg per dL"}, {"measurement": "ALP", "setting": "[2]", "value": "171.04 ± 3.91", "unit": "IU"}, {"measurement": "SGOT", "setting": "[2]", "value": "21.39 ± 1.79", "unit": "IU"}, {"measurement": "SGPT", "setting": "[2]", "value": "21.17 ± 1.88", "unit": "IU"}, {"measurement": "HDL", "setting": "[3]", "value": "55.72 ± 2.01", "unit": "mg/dL"}, {"measurement": "LDL", "setting": "[3]", "value": "87.58 ± 2.96", "unit": "mg/dL"}, {"measurement": "TG", "setting": "[3]", "value": "96.36 ± 4.51", "unit": "mg/dL"}, {"measurement": "Total CH", "setting": "[3]", "value": "104.73 ± 4.83", "unit": "mg/dL"}, {"measurement": "Body weight", "setting": "Effect on body weights; 10 mg kg^−1, 1st day", "value": "20.16 ± 1.71"}, {"measurement": "Body weight", "setting": "Effect on body weights; 10 mg kg^−1, 7th day", "value": "19.88 ± 1.81"}, {"measurement": "Body weight", "setting": "Effect on body weights; 10 mg kg^−1, 14th day", "value": "20.01 ± 1.61"}, {"measurement": "Body weight", "setting": "Effect on body weights; 10 mg kg^−1, 21st day", "value": "19.70 ± 1.69"}, {"measurement": "Body weight", "setting": "Effect on body weights; 10 mg kg^−1, 28th day", "value": "19.66 ± 1.51"}, {"measurement": "weight loss", "setting": "Effect on body weights; day 1 to day 28, PGLT-treated group", "value": 2.48, "unit": "%"}]}
